# Assay outcomes as filed in PubChem.
# MT1-MMP txn act: MT1-MMP promoter transcription activation; HT1080 MT1-MMP promoter luciferase reporter, luminescence, overnight; stronger effect = higher value; activation factor at 10 µM; actives 0.16% (n = 86,000); AID 750;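 active = activation factor of at least 2 for MT1-MMP transcription at 10 µM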
# M1 ag: activates the M1 muscarinic receptor. CHO-M1 cells, Fluo-4 calcium fluorescence, agonist mode; stronger effect = higher value. B-score at 10 µM. actives 3% (n = 64,000). AID 626;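 active = fluorescence rise, raw or as B-score row- and column-corrected plate score, outside the 99.7% band of its plate's samples, either direction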
# RORA act: activators of human nuclear receptor RORA; activation, % at 10 µM; actives 1.5% (n = 65,000); P35398; CHO-K1 Gal4-RORA LBD luciferase reporter, luminescence; percent increase over mock-subtracted basal signal;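 active = activation above the mean of all tested compounds plus 3 SD, cut at about 49% in these data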;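 note: 0% = DMSO-treated RORA cells and 100% = added signal equal to DMSO minus mock-transfected cells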
# Target sequence (P35398 whole entry, looked up, the tested form may be a part): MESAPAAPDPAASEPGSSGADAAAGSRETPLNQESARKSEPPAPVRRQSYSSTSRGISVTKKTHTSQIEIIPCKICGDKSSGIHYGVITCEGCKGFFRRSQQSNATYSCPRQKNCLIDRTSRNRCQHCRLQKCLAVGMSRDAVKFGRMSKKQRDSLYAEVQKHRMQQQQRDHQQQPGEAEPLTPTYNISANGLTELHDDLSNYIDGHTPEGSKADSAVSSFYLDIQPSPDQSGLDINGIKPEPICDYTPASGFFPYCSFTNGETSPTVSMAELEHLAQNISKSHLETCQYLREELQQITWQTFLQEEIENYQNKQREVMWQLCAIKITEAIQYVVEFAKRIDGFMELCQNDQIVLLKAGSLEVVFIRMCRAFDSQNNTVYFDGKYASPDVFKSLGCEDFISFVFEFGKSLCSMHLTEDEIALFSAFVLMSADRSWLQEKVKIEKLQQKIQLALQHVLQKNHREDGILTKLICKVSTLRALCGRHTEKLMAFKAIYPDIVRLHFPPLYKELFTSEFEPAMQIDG
# SF1 activator: activates the human nuclear receptor SF-1; Q13285; actives 1.9% (n = 65,000); activation, % at 10 µM; AID 522; CHO-K1 Gal4-SF-1 LBD luciferase reporter; % increase over DMSO SF-1-specific signal;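 active = activation above the mean activation of all tested compounds plus 3 SD, cut at about 50% in these data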
#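 System: CHO-K1 cells with Gal4–hSF-1 LBD chimera plus Gal4-driven luciferase; quantity: 4,000 CHO-K1 cells per well; compound: one dose, 10 µM compound, 1% DMSO; times: 20 h compound treatment, 37 °C; measured by: SteadyLite luciferase luminescence; read-out: percent activation versus DMSO; benchmarks: DMSO and mock-transfected background; replicates: one test per compound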
# M1 antag: antagonists of rat M1 muscarinic receptor. CHO-M1 cells, Fluo-4 calcium, ACh EC80 antagonist mode; stronger effect = lower value. actives 3.4% (n = 64,000). B-score at 10 µM;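 active = calcium fluorescence response, raw or row-and-column corrected B-score, differing from the plate sample mean either way at a set confidence level, mostly lower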
# M1 antag conf: confirmation of rat M1 muscarinic receptor antagonists; shares compounds with M1 antag; CHO-M1 cells, Fluo-4 calcium, ACh EC80 antagonism; stronger effect = lower value; calcium response (max-min fluorescence) at 10 µM; actives 43% (n = 1,700); AID 677;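 active = calcium response below the same-plate mean of wells given acetylcholine alone at its 80%-effect dose, minus 3 SD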;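 note: raw fluorescence intensity difference in arbitrary instrument units and not normalized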
# mGluR4 antag: acts on human mGluR4 in M1 antagonist selectivity test | shares compounds with M1 antag | CHO-mGluR4 calcium flux, Fluo-4 fluorescence, glutamate EC80; stronger effect = lower value | fluorescence response (max-min) at 10 µM | actives 0.9% (n = 1,700);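 active = fluorescence response below the plate's average for near-maximal glutamate wells, less 3 SD of those wells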;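 note: raw unnormalized fluorescence span taken in the window right after glutamate addition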
# * = called active by the depositor; x = no result shown. The list is not random: actives were taken first. Their share in the collection is about 6.3%.
SMILES,MT1-MMP txn act,M1 ag,RORA act,SF1 activator,M1 antag,M1 antag conf,mGluR4 antag
Cc1cnn(C(=S)NCc2ccc(Cl)cc2)c1,1.2,0.95,-11,-13,0,x,x
CCOC(=O)c1cccc(N2C(=O)c3ccccc3S2(=O)=O)c1,1.1,-0.073,18,6,0.26,x,x
Cc1[nH]c(=O)cc2ccccc12,1,0.42,-8,-3,1.5,x,x
COc1ccccc1-c1nc(-c2ccccn2)no1,x,-0.076,-50,-32,-0.063,x,x
CC1CCCN(CCCNC(=O)c2coc3nc4ccccc4nc23)C1 (configuration not stated),0.9,-0.55,-4,38,-1.8*,365*,191
CN(CCC#N)C(=O)COC(=O)c1ccc(Cl)c(S(N)(=O)=O)c1,1.1,0.32,-4,1,-12*,642,226
Cc1sc2ncnc(SCC(=O)N3CCCC3=O)c2c1C,1,-1.4,-8,-6,-4.3*,651,262
Cn1c(C(=O)NCCN2CCOCC2)cc2c(=O)n(C)c3ccccc3c21,1.1,0.095,-15,-8,0.4,x,x
CCn1c(SCc2ccccc2)nnc1-c1ccc(S(=O)(=O)N2CCCCC2)cc1,1.1,0.3,-21,-7,-2*,504,225
Cc1csc(NC(=O)c2ccccc2C(=O)O)n1,1.1,-0.17,0,23,-3*,605,254
O=S(=O)(C/C(=C/CO)S(=O)(=O)c1ccccc1)c1ccccc1,0.6,0.088,-89,-96,1,x,x
COC(=O)CSc1nnc(CNC(=O)Cc2ccccc2)n1C,1.1,0.23,0,8,0.24,x,x
CCCCc1ccc(NS(=O)(=O)N(C)C)cc1,1.1,x,-5,13,x,x,x
c1ccc2c(N3CCCCC3)nc(N3CCCC3)nc2c1,1.1,0.0045,15,4,-2.6*,493*,167
COCCNC(=O)C(OC(=O)CC1Sc2ccccc2NC1=O)c1ccccc1 (configuration not stated),1.4,x,x,x,x,x,x
Cc1ccc(CNC(=O)C2C3C=CC(C3)C2C(=O)O)cc1 (configuration not stated),1,0.39,-2,-6,0.55,x,x
CCOC(=O)c1ccc(Nc2nnc3nc(C)cc(C)n23)cc1,1.1,-0.71,-9,-3,-1.2*,466,214
COc1cc(NC(=O)c2cccs2)ccc1NC(=O)c1ccco1,1.3,1.7,10,-1,-2.8*,628,272
CCOC(=O)N1CCC(N2C(=O)c3ccccc3C2Nc2cc(C(=O)OC)cc(C(=O)OC)c2)CC1 (configuration not stated),1,-0.12,21,-10,-2.8*,695,198
CCN(CC)CC#CCC(O)(c1ccccc1)C1CCCC1 (configuration not stated),1.2,x,x,x,x,x,x
O=C(CN1C2=NCCN2c2ccccc21)C12CC3CC(CC(C3)C1)C2,1.3,-0.29,0,-2,-9.3*,337*,153
Nn1c(-c2cccs2)nc2sc3c(c2c1=O)CCCC3,1.5,-0.66,45,42,-4.4*,672,202
COC(=O)c1ccc(C(C(=O)NCc2ccccc2)N(Cc2ccco2)C(=O)c2cnccn2)cc1 (configuration not stated),x,0.81,23,-10,-0.028,x,x
CC(CCN(C)C)OC(=O)c1ccc(C(C)c2ccccc2)o1 (configuration not stated),1.1,0.25,-15,-21,-4.4*,349*,223
COC(=O)c1cc(NC2c3ccccc3C(=O)N2c2cccnc2)cc(C(=O)OC)c1 (configuration not stated),1.1,0.017,9,-2,0.8,x,x
SMILES,MT1-MMP txn act,M1 ag,RORA act,SF1 activator,M1 antag,M1 antag conf,mGluR4 antag
CC1CCCN(c2nc3ccsc3c(=O)s2)C1 (configuration not stated),1.5,0.092,60*,40,-7.2*,273*,201
O=C(Nc1ccc(S(=O)(=O)Nc2nccs2)cc1)C1CCCCC1,1,0.72,-4,7,-13*,682,209
CCOc1cccc(OCCCCN2CCCCC2)c1,1.1,0.36,-6,-7,-3.1*,329*,214
COCc1[nH]nc2c1C(c1ccccc1OC)C(C#N)=C(N)O2 (configuration not stated),1.2,-0.77,-25,-13,0.45,x,x
Cn1nc(CC(=O)NCc2ccc(C(F)(F)F)cc2)c2ccccc2c1=O,1.1,x,x,x,x,x,x
Cc1ccc(NC(=O)c2ccco2)c(NC(=O)c2cccs2)c1,1.1,0.068,-13,-3,-3.9*,534,206
O=C(CSc1ncnc2c1oc1ccccc12)N1CCN(c2ccccc2)CC1,1.2,-1.4,14,-7,0.91,x,x
O=C(Nc1ccc(S(=O)(=O)Nc2ccc(Cl)cc2)cc1)C1CCCO1 (configuration not stated),0.9,-0.15,-24,6,-1.1*,575,297
Cc1nc2sc(C(c3ccccc3)N3CCN(CCO)CC3)c(O)n2n1 (configuration not stated),1,-0.83,-1,3,-0.84,x,x
CSc1nc(SCC(=O)NCc2ccco2)c2c3c(sc2n1)CN(C)CC3,1,-0.57,-2,9,-0.72,x,x
CN(C)c1oc(-c2cccs2)nc1C#N,1,-0.72,-20,0,-0.041,x,x
Cc1ccc(OCCN2CCN(C(=O)CCC(=O)Nc3nnc(C)s3)CC2)cc1,1.1,-1.1,-5,-6,-0.77,x,x
O=C(c1ccc(CSCc2ccccc2F)o1)N1CCN(c2ccc(N3CCOCC3)nn2)CC1,1,-0.87,3,31,-1.7*,498*,172
CC(Sc1n[nH]c(N)n1)c1nc2scc(-c3cccs3)c2c(=O)[nH]1 (configuration not stated),1.1,x,x,x,x,x,x
Cc1nc2c(C(=O)N3CCN(c4ccccn4)CC3)cnn2c(C)c1Cc1cccc(Cl)c1,1.1,2.2,4,-8,-2.3*,606,249
CCN1CCN(c2nc3c(c(=O)n(C)c(=O)n3C)n2Cc2cccc3ccccc23)CC1,1.2,0.24,-14,15,-3.3*,429*,202
CN(C)c1ccc(C2N(c3cccc(Cl)c3)C(=O)C3CCCN32)cc1 (configuration not stated),1.1,-0.16,-9,-1,0.19,x,x
Cc1noc(C)c1COC(=O)c1ccc(S(=O)(=O)NCc2ccco2)cc1,1.2,-0.15,-9,13,-2.6*,371*,194
COc1cccc(NC(=O)c2oc3ccccc3c2NC(=O)C(C)(C)C)c1,1.1,-0.33,-14,-10,-3.8*,700,243
N#CC1=C(N)SC(N)=C(C#N)C1CCc1ccccc1,1,1.2,-18,-21,-4.6*,683,260
CCCCN(C)C(=O)c1c[nH]c2ccc(S(=O)(=O)N3CCOCC3)cc2c1=O,1,0.73,0,11,0.2,x,x
CC1CCCN(C(=O)COC(=O)c2n[nH]c3ccccc23)C1 (configuration not stated),1.5,0.16,-2,37,-9.6*,670,241
COC(=O)c1ccc(C(/C=C/[C@@H](C)C(=O)NCc2ccc(OC)c(O)c2)NC(=O)OCc2ccccc2)cc1 (some centres not stated),1.1,x,x,x,x,x,x
